Experimental data published in ChEMBL document CHEMBL1131637, “Novel and selective 5-HT2C/2B receptor antagonists as potential anxiolytic agents: synthesis, quantitative structure-activity relationships, and molecular modeling of substituted 1-(3-pyridylcarbamoyl)indolines” (J Med Chem, 1998).

Tests used:
[1] = tested on: Rattus norvegicus; assay: Percentage change unpunished lever presses from mean score on 6-8 rats at 5 mg/kg po1h pretest; type: functional
[2] = tested on: Rattus norvegicus; assay: Percentage change punished lever presses from mean score on 6-8 rats at 5 mg/kg po1h pretest; type: functional
Method in brief: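 Geller–Seifter conflict test in trained rats, groups of 6–8, oral dosing. Lever pressing for food reward on a multiple schedule: five 3-min VI30 components alternating with five 3-min light-signalled FR5 components, where reward came with footshock (15 ms pulses at 200 ms intervals for 1 s). Punished presses compared with each of 2 preceding vehicle-treated test days by two-way ANOVA of square-root-transformed data.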

Compound: CN1C(=O)CN=C(c2ccccc2)c2cc(Cl)ccc21 [DIAZEPAM]
- Change [1]: -19%
- Change [2]: 70%
